ChEMBL document CHEMBL5360637, “Ravidomycin Analogs from Streptomyces sp. Exhibit Altered Antimicrobial and Cytotoxic Selectivity” (J Nat Prod, 2023)
In brackets after ≈: the same amount, converted by molar mass.

Tests used:
Staphylococcus aureus = test: Antibacterial activity against Staphylococcus aureus Newman assessed as bacterial growth inhibition incubated for 24 hrs by microtiter plate reader analysis; format: functional
Summary of the method: (§1)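 Broth microdilution in Mueller-Hinton broth (P. aeruginosa PAO1 is the mexAB-oprM strain). Overnight cultures were diluted 1:1000 and 200 μL was added to wells holding 2 μL of compound in DMSO. Plates were incubated 24 h at room temperature under room fluorescent light, then OD600 was read. MIC was taken as the lowest concentration keeping OD600 from rising above 0.1.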

Pseudomonas aeruginosa = test: Antibacterial activity against Pseudomonas aeruginosa PAO1 assessed as bacterial growth inhibition incubated for 24 hrs by microtiter plate reader analysis; format: functional; summary of the method: as §1
Candida albicans = test: Antifungal activity against Candida albicans SC5314 assessed as bacterial growth inhibition incubated for 24 hrs by microtiter plate reader analysis; format: functional
Summary of the method: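 C. albicans was grown in RPMI 1640 with 165 mM MOPS, pH 7.0. Overnight culture was diluted 1:1000 and 200 μL was added to wells holding 2 μL of compound in DMSO. Plates were incubated 24 h at room temperature under room fluorescent light, then OD600 was read. MIC was the lowest concentration preventing OD600 from exceeding 0.1.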

HCC1806 = test: Cytotoxicity against human HCC1806 cells assessed as reduction in cell viability incubated for 72 hrs by Cell-titer glo assay; format: functional, cell-based; settings: HCC1806, 72 h
Summary of the method: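 HCC1806 cells were grown in DMEM with 10% FBS, penicillin/streptomycin and 1% GlutaMax, were mycoplasma-tested and kept ≤4 weeks. Cells were seeded at 2500 per well and treated after 24 h, with six wells per dose, against a 0.1% DMSO vehicle. CellTiter-Glo 2.0 luminescence was read at 72 h. IC50 came from a log(inhibitor) vs normalized response least-squares fit of % viability relative to DMSO.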

C=Cc1cc(OC)c2c(c1)c(=O)oc1c2cc(OC)c2c(O)ccc([C@@H]3O[C@H](C)[C@H](OC(C)=O)[C@H](O)[C@H]3O)c21
MIC (Staphylococcus aureus): 0.003 µg/mL (≈ 0.00559 µM)
MIC (Pseudomonas aeruginosa): 50 µg/mL (≈ 93.2 µM)
MIC (Candida albicans): 6.3 µg/mL (≈ 11.7 µM)
IC50 (HCC1806): 5100 nM

C=Cc1cc(OC)c2c(c1)c(=O)oc1c2cc(OC)c2c(O)ccc([C@@H]3O[C@H](C)[C@H](O)[C@H](NC)[C@H]3O)c21
MIC (Staphylococcus aureus): 0.049 µg/mL (≈ 0.0965 µM)
MIC (Pseudomonas aeruginosa): 6.3 µg/mL (≈ 12.4 µM)
MIC (Candida albicans): 0.78 µg/mL (≈ 1.54 µM)
IC50 (HCC1806): 53 nM

COc1cc2c(oc(=O)c3cc([C@H](C)O)cc(OC)c32)c2c([C@@H]3O[C@H](C)[C@H](O)[C@H](N(C)C)[C@H]3O)ccc(O)c12
MIC (Staphylococcus aureus): 13 µg/mL (≈ 24.1 µM)
MIC (Pseudomonas aeruginosa): > 13 µg/mL
MIC (Candida albicans): > 13 µg/mL
IC50 (HCC1806): > 10000 nM

C=Cc1cc(OC)c2c(c1)c(=O)oc1c2cc(OC)c2c(O)ccc([C@@H]3O[C@H](C)[C@H](O)[C@H](N(C)C)[C@H]3O)c21
MIC (Staphylococcus aureus): 0.006 µg/mL (≈ 0.0115 µM)
MIC (Pseudomonas aeruginosa): 3.1 µg/mL (≈ 5.94 µM)
MIC (Candida albicans): 0.78 µg/mL (≈ 1.5 µM)
IC50 (HCC1806): 81 nM

C=Cc1cc(OC)c2c(c1)c(=O)oc1c2cc(OC)c2c(O)ccc([C@@H]3O[C@H](C)[C@H](O)[C@H](N(C)C(=O)OC)[C@H]3O)c21
MIC (Staphylococcus aureus): 0.003 µg/mL (≈ 0.0053 µM)
MIC (Pseudomonas aeruginosa): 50 µg/mL (≈ 88.4 µM)
MIC (Candida albicans): 6.3 µg/mL (≈ 11.1 µM)
IC50 (HCC1806): 550 nM

C=Cc1cc(OC)c2c(c1)c(=O)oc1c2cc(OC)c2c(O)ccc([C@@H]3O[C@H](C)[C@H](O)[C@H](OC(C)=O)[C@H]3O)c21
MIC (Staphylococcus aureus): 0.006 µg/mL (≈ 0.0112 µM)
MIC (Pseudomonas aeruginosa): > 100 µg/mL
MIC (Candida albicans): 6.3 µg/mL (≈ 11.7 µM)
IC50 (HCC1806): 370 nM

CCc1cc(OC)c2c(c1)c(=O)oc1c2cc(OC)c2c(O)ccc([C@@H]3O[C@H](C)[C@H](O)[C@H](N(C)C)[C@H]3O)c21
MIC (Staphylococcus aureus): 0.78 µg/mL (≈ 1.49 µM)
MIC (Pseudomonas aeruginosa): > 100 µg/mL
MIC (Candida albicans): 25 µg/mL (≈ 47.7 µM)
IC50 (HCC1806): > 10000 nM

C=Cc1cc(O)c2c(c1)c(=O)oc1c2cc(OC)c2c(O)ccc([C@@H]3O[C@H](C)[C@H](O)[C@H](N(C)C)[C@H]3O)c21
MIC (Staphylococcus aureus): 0.39 µg/mL (≈ 0.768 µM)
MIC (Pseudomonas aeruginosa): > 13 µg/mL
MIC (Candida albicans): 13 µg/mL (≈ 25.6 µM)
IC50 (HCC1806): > 10000 nM

C=Cc1cc(OC)c2c(c1)c(=O)oc1c2cc(OC)c2c(O)ccc([C@@H]3O[C@H](C)[C@H](O)[C@H](O)[C@H]3O)c21
MIC (Staphylococcus aureus): 0.006 µg/mL (≈ 0.0121 µM)
MIC (Pseudomonas aeruginosa): 3.1 µg/mL (≈ 6.27 µM)
MIC (Candida albicans): 13 µg/mL (≈ 26.3 µM)
IC50 (HCC1806): 3600 nM

C=Cc1cc(OC)c2c(c1)c(=O)oc1c2cc(OC)c2c(O)ccc([C@@H]3O[C@H](C)[C@H](O)[C@H](N(C)C(C)=O)[C@H]3O)c21
MIC (Staphylococcus aureus): 0.006 µg/mL (≈ 0.0109 µM)
MIC (Pseudomonas aeruginosa): 50 µg/mL (≈ 91 µM)
MIC (Candida albicans): 13 µg/mL (≈ 23.7 µM)
IC50 (HCC1806): 1700 nM

C=Cc1cc(OC)c2c(c1)c(=O)oc1c2cc(OC)c2c(O)ccc([C@@H]3O[C@H](C)[C@H](O)C[C@H]3O)c21
MIC (Staphylococcus aureus): 0.1 µg/mL (≈ 0.209 µM)
MIC (Pseudomonas aeruginosa): 50 µg/mL (≈ 104 µM)
MIC (Candida albicans): 6.3 µg/mL (≈ 13.2 µM)
IC50 (HCC1806): > 10000 nM

C=Cc1cc(OC)c2c(c1)c(=O)oc1c2cc(OC)c2c(O)ccc([C@@H]3O[C@H](C)[C@H](O)[C@H](NC(=O)OC)[C@H]3O)c21
MIC (Staphylococcus aureus): 0.012 µg/mL (≈ 0.0218 µM)
MIC (Pseudomonas aeruginosa): 25 µg/mL (≈ 45.3 µM)
MIC (Candida albicans): 6.3 µg/mL (≈ 11.4 µM)
IC50 (HCC1806): 710 nM

COc1cc2c(oc(=O)c3cc(C)cc(OC)c32)c2c([C@@H]3O[C@H](C)[C@H](O)[C@H](N(C)C)[C@H]3O)ccc(O)c12
MIC (Staphylococcus aureus): 1.6 µg/mL (≈ 3.14 µM)
MIC (Pseudomonas aeruginosa): > 100 µg/mL
MIC (Candida albicans): 100 µg/mL (≈ 196 µM)
IC50 (HCC1806): 3600 nM

C=Cc1cc(OC)c2c(c1)c(=O)oc1c2cc(OC)c2c(O)ccc([C@@H]3O[C@H](C)[C@H](O)[C@H](O)[C@H]3OC(C)=O)c21
MIC (Staphylococcus aureus): 0.049 µg/mL (≈ 0.0913 µM)
MIC (Pseudomonas aeruginosa): > 100 µg/mL
MIC (Candida albicans): > 25 µg/mL
IC50 (HCC1806): 870 nM

C=Cc1cc(OC)c2c(c1)c(=O)oc1c2cc(OC)c2c(O)ccc([C@@H]3O[C@H](C)[C@H](O)[C@H](NC(C)=O)[C@H]3O)c21
MIC (Staphylococcus aureus): 0.1 µg/mL (≈ 0.187 µM)
MIC (Pseudomonas aeruginosa): > 13 µg/mL
MIC (Candida albicans): 13 µg/mL (≈ 24.3 µM)
IC50 (HCC1806): > 10000 nM

C=Cc1cc(OC)c2c(c1)c(=O)oc1c2cc(OC)c2c(O)ccc([C@@H]3O[C@H](C)[C@H](OC(C)=O)[C@H](N(C)C)[C@H]3O)c21
MIC (Staphylococcus aureus): 0.39 µg/mL (≈ 0.692 µM)
MIC (Pseudomonas aeruginosa): 13 µg/mL (≈ 23.1 µM)
MIC (Candida albicans): 0.39 µg/mL (≈ 0.692 µM)
IC50 (HCC1806): 42 nM
